Screening results deposited in PubChem BioAssay by Broad Institute.
Wnt bcat act = activates Wnt/beta-catenin signaling in a reporter cell assay; 1.2% of 300,000 active; activator, plate reader; activation, % at 9.35 µM; AID 743398; in the data active = activation above about 30%, passing the limit was not always enough; inconclusive = no clear call, values can overlap the other calls;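 also: 0% = neutral control wells and 100% = positive control wells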
esBAF inh = blocks esBAF chromatin remodeling in mouse ES cells | reporter increase, % at 12.5 µM | 2% of 350,000 active | Bmi1-luciferase knock-in reporter, 24 h; 100% = twice the neutral-well signal; in the data active = activation above about 40%; inconclusive = no clear call, values can overlap the other calls;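 also: 0% = median of the plate's neutral control wells and 100% = double that signal; a rise in the Bmi1 reporter signal indicates esBAF inhibition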
NSD2 HMT inh = NSD2 (human) methyltransferase inhibition | O96028 | NSD2 peptide methylation, AlphaScreen, 120 min | inhibition, % at 12.5 µM | 0.54% of 310,000 active; in the data active = inhibition above about 50%
Xi reactivation = activators of X-chromosome reactivation in mouse fibroblasts. XiGFP mouse fibroblasts, % GFP-positive cells imaging, 3 d; cells co-treated with 5-aza-dC sensitizer; scaled so ellipticine positive control = 100%. activation, % at 7.58 µM. AID 743238. 0.055% of 360,000 active;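 active = mean normalized replicate activation at least 10% and every replicate at or above 10%; inconclusive = only one of the two criteria met; inactive = mean below 10% and not all replicates reach 10%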;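 also: 0% = median of on-plate neutral control wells and 100% = ellipticine 6 µM median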
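Assay system – SV40-immortalized XiGFP fibroblast cells, line 68-5-11 · Buffer or medium – DMEM supplemented with 5-aza-dC as sensitizing agent · Dosing – one concentration, pinned · Benchmarks – positive control ellipticine, 6 µM final · Times – 3 days compound exposure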
MITF TRPM1 HTS = activators of MITF-driven TRPM1 promoter activity in SK-MEL-5 cells; AID 588334; SK-MEL-5 TRPM1-promoter luciferase, 24 h; % of positive control, neutral wells = 0; activation, % at 12.5 µM; 0.75% of 300,000 active;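 active = mean activation of at least 80% with every replicate also reaching 80%; inconclusive = mean reaches 80% but some replicate falls short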;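 also: 0% = neutral control wells and 100% = parthenolide positive control wells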
CASP6 VEID inh = caspase-6 (human) enzyme inhibition; AID 686996; purified caspase-6, Z-VEID-R110 cleavage fluorescence; inhibition, % at 12.5 µM; 0.53% of 350,000 active; P55212;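 active = mean inhibition across replicates at least about 35%, with every replicate also reaching that limit, limit read from the data; inconclusive = only one of the two criteria met; inactive = neither criterion met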;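 also: 0% = median of neutral control wells and 100% = no fluorescence left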
Target sequence (P55212 24-179 limits assumed): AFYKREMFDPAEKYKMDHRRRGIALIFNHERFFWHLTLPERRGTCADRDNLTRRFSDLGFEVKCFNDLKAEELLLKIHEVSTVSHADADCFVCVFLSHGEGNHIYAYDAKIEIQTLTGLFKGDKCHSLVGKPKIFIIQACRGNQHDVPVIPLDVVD
Target sequence (P55212 194-293 limits assumed): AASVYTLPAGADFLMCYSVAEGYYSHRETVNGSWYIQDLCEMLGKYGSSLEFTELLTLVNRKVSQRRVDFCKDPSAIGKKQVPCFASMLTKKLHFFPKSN
* marks the source's active call; other numbers are inactive results; u = inconclusive; x = no result shown. In the library only some 3% were active in any assay of this set; here they are far more common.

SMILES | Wnt bcat act | esBAF inh | NSD2 HMT inh | Xi reactivation | MITF TRPM1 HTS | CASP6 VEID inh
Cc1cc(Cl)n2c(nc3ccccc32)c1C#N | 5 | x | 10 | 0 | -81 | 0
O=C(Nc1cccc2cccnc12)c1cccnc1 | -2 | 13 | -4 | x | -5 | 3
OC(COc1ccc(OCc2ccccc2)cc1)CN1CCOCC1 (centres undefined) | x | -1 | 2 | x | 1 | 0
CCc1ccc(N=C2NC(=O)/C(=C/c3cc(Br)c(OCC(=O)O)c(OC)c3)S2)cc1 | -1 | -7 | 11 | 0 | x | 64*
CCOC(=O)C1=C(C)N=c2sc(=Cc3cc(Cl)c(OCC(=O)O)c(Cl)c3)c(=O)n2C1c1cccc(OC)c1 (centres undefined) | -2 | 3 | x | 0 | x | 38*
O=C1CSC(=S)N1N=Cc1ccccc1O | 8 | x | -16 | 0 | 9 | 16
COC1CCN(Cc2c(C(=O)N3C[C@@H](C)O[C@@H](C)C3)nc3ccc(Cl)cn23)CC1 | -1 | -4 | -2 | 0 | -3 | 0
O=C(C1CC1)N1CC(=O)N2[C@H](CO)[C@@H](c3ccc(C#Cc4cccc(F)c4)cc3)[C@H]2C1 | x | x | x | 0 | x | -1
C[C@@H]1CCCCO[C@@H](CN(C)S(=O)(=O)c2cn(C)cn2)[C@H](C)CN([C@H](C)CO)C(=O)c2cc(NC(=O)Nc3ccc4c(c3)OCO4)ccc2O1 | x | 60* | x | 0 | x | 1
O=C(Nc1ccc2oc(-c3ccncc3)nc2c1)c1ccccc1F | x | 39 | -3 | x | 40 | x
COc1ccc(/C(N)=N/OC(=O)c2ccc(Br)o2)cc1 | 0 | 58* | -1 | 0 | 61 | -2
O=C(Nc1cccs1)Nc1ccccc1Cl | x | 44* | 2 | x | 14 | x
CC(=O)N(C)c1ccc(N=Cc2cc3c(cc2[N+](=O)[O-])OCO3)cc1 | -2 | x | x | 0 | -8 | 36*
Cc1ccc(COc2ccc(/C=N/O)cc2)cc1 | 31* | x | -1 | 0 | 42 | -3
O=C(c1cc(-c2ccco2)nc2ccccc12)N1CCN(Cc2ccccc2)CC1 | -5 | -10 | 19 | 0 | 11 | 9
Cc1cccc(NCc2nc3ccccc3n2C)c1 | x | 61* | x | x | 37 | x
Cc1ccc2nc3ccc(N4CCN(C)CC4)nn3c(=O)c2c1 | x | 49* | 4 | x | 33 | x
CN(C)c1ccc2c(c1)[C@@H]1C[C@@H](CC(=O)NCc3ccc(-c4ccccc4)cc3)O[C@H](CO)[C@@H]1O2 | x | 10 | x | 0 | x | x
O=C(Nc1nccs1)c1ccc(-c2ccc(F)c(Cl)c2)o1 | 11 | 57* | -1 | 0 | 113* | 3
CCOC(=O)Cc1csc(NC(=O)c2ccc(S(=O)(=O)N(CCOC)CCOC)cc2)n1 | 37* | x | -2 | 0 | 5 | 1
O=C(O)CCCNc1cc(N2CCN(C(=O)c3ccco3)CC2)c2noc3c2c1C(=O)c1ccccc1-3 | -1 | 1 | 78* | 0 | -1 | 29
Cc1ccc(NC(=O)COC(=O)c2ccc([N+](=O)[O-])s2)c(C)c1 | -4 | x | 0 | 0 | -11 | 1
Cc1ccc(NC(=O)c2snc3ccc(Cl)cc23)cc1C | 48* | x | -2 | 0 | 45 | 2
CC(=O)N(C)C[C@@H]1Oc2cc(-c3cccc(F)c3)ccc2S(=O)(=O)N([C@@H](C)CO)C[C@H]1C | x | -4 | x | -1 | x | -3
C/C=C/c1ccc(C2[C@H]3CNC[C@@H]2N3C(=O)Nc2ccc3c(c2)OCO3)cc1 (some centres undefined) | x | x | x | 0 | x | 1
SMILES | Wnt bcat act | esBAF inh | NSD2 HMT inh | Xi reactivation | MITF TRPM1 HTS | CASP6 VEID inh
Cn1c(COc2ccc(F)cc2)nc2ccccc21 | 10 | 65* | 20 | 0 | x | 1
CCn1c(SCC(=O)c2ccc(O)c(O)c2)nnc1-c1ccccc1 | x | 45* | 11 | x | 31 | x
CNC[C@@H]1Oc2c(NS(C)(=O)=O)cccc2C(=O)N(C)C[C@@H]1C | x | x | x | 0 | x | x
COc1ccc(Oc2c(OC)cc([N+](=O)[O-])c3ncccc23)cc1 | -4 | -7 | 5 | 0 | 4 | -11
O=C(NCC[C@@H]1CC[C@@H](NC(=O)C2CC2)[C@@H](CO)O1)c1ccc(F)cc1 | x | 2 | x | 0 | x | -1
COc1ccc(C2=NN(C)C(=NCc3ccccc3)SC2)cc1 | 7 | -1 | -2 | x | 29 | -2
O=C(C[C@@H]1C[C@H]2c3cc(NC(=O)Nc4ccccc4)ccc3O[C@H]2[C@H](CO)O1)NCc1ccncc1 | x | 5 | x | 0 | x | -3
CN(C)/C=C1/C=C(C=O)OC1=O | 2 | x | -1 | 0 | x | 45*
C[C@@H]1CN([C@H](C)CO)C(=O)c2cc(NS(C)(=O)=O)ccc2O[C@@H]1CN(C)S(=O)(=O)c1ccccc1 | x | -1 | x | 0 | x | x
COc1ccc(NC(=O)N(C)C[C@@H]2OCCCC[C@@H](C)Oc3ccc(NS(=O)(=O)c4ccc(Cl)cc4)cc3C(=O)N([C@@H](C)CO)C[C@H]2C)cc1 | x | 6 | x | 0 | x | 2
S=c1[nH]nc(Nc2cccc(Cl)c2)s1 | 7 | x | -3 | 0 | 1 | -1
CCCCCN(C(=O)CCC(=O)OC(C)C(=O)NC1CCCCC1)c1c(N)n(CCCC)c(=O)[nH]c1=O (centres undefined) | 3 | -2 | 0 | 0 | 0 | 43*
NC(=O)C1=C[C@H](C2CCCCC2)C[C@H](OCc2ccc(CO)cc2)O1 | u | 73* | x | 0 | 107* | 3
COc1ncccc1-c1nnn(-c2ccccc2)n1 | 53* | 5 | x | 0 | x | -7
Cc1cc(/C=C2\C(=O)NN(c3ccccc3)C2=O)c(C)n1-c1ccccc1O | 13 | 58* | 4 | 4 | 43 | 0
COc1ccc(C(=O)O/N=C(\N)c2ccccc2)cc1OC | 56* | u | -2 | 0 | 49 | -2
CCCCc1ccc(-c2nc(N)n[nH]2)cc1 | 35* | 29 | 0 | x | 57 | x
O=C(Nc1ccc(-c2nc3c(ccc4ccccc43)o2)cc1)c1ccco1 | 10 | 50* | 16 | x | 34 | 0
O=C(NCCn1cc(SCC(=O)N2CCOCC2)c2ccccc21)c1ccccc1 | 11 | 2 | x | 0 | x | -1
Cc1noc(C)c1S(=O)(=O)Nc1cccc2c1O[C@H](CN(C)C(=O)Nc1ccccc1)[C@H](C)CN([C@@H](C)CO)C2=O | x | 0 | x | -1 | x | 0
COc1ccc(CNC(=O)C[C@H]2C[C@@H]3c4cc(NS(C)(=O)=O)ccc4O[C@@H]3[C@@H](CO)O2)cc1 | x | -3 | x | 0 | x | -1
COc1ccccc1NC(=O)CSc1nncn1-c1cccnc1 | -1 | -8 | 2 | x | -18 | -1
N#C[C@@H]1[C@H](c2ccccc2-c2cccc(F)c2)[C@@H](CO)N1C(=O)NC1CCCCC1 | x | x | x | 0 | x | x
O=C1N=C(N2CCCCC2)SC1=C1CCCCC1 | x | 75* | 3 | x | 47 | x
